Experimental findings from ChEMBL document CHEMBL2169836 (J Med Chem, 2012) are described below.

Series [1] has as its target Sodium/hydrogen exchanger 1 (Homo sapiens, UniProt P19634). Kind of series: Inhibition of NHE1 in human HT-29 cells assessed as intracellular pH change after 30 mins. It counts as cell-based.
A short description of series [2]: Metabolic stability in rat liver microsomes at 1 uM up to 60 mins by LC/MS/MS analysis relative to hepatic blood flow. The format is ADME, Microsome. Conditions: read-out: Stability. In general terms: Liver microsomes are vesicles of endoplasmic reticulum, rich in cytochrome P450 enzymes.
The nature of series [3]: Permeability of the compound by PAMPA. It counts as ADME. Conditions: read-out: permeability. The gist of the method:
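Donor buffers were set to pH 5.0, 6.2 and 7.4 with NaOH, and ASB7.4 buffer was used as acceptor. Filters (0.45 pore, 125 μm thick) were lipid-coated. A 10 mM DMSO stock was diluted to 41.7 μM in donor buffer. The sandwich was incubated 4 h without stirring. Reference, donor and acceptor concentrations were read in duplicate by UV plate reader, and ratings were assigned from permeation velocity.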
A general note: PAMPA measures passive passage across an artificial lipid membrane.

The nature of series [4]: Metabolic stability in human liver microsomes at 1 uM up to 60 mins by LC/MS/MS analysis relative to hepatic blood flow. It counts as ADME, Microsome. Conditions: read-out: Stability.
In another series the target is Cytochrome P450 2D6 (Homo sapiens, UniProt P10635). Kind of series: Inhibition of CYP2D6 in human liver microsomes using 3-[2-(N,N-diethyl-N-methylamino)ethyl]-7- methoxy-4-methylcoumarin as substrate after 45 mins by LC/MS/MS analysis. It counts as ADME, Microsome.
Sequence of Cytochrome P450 2D6 (P10635 whole entry): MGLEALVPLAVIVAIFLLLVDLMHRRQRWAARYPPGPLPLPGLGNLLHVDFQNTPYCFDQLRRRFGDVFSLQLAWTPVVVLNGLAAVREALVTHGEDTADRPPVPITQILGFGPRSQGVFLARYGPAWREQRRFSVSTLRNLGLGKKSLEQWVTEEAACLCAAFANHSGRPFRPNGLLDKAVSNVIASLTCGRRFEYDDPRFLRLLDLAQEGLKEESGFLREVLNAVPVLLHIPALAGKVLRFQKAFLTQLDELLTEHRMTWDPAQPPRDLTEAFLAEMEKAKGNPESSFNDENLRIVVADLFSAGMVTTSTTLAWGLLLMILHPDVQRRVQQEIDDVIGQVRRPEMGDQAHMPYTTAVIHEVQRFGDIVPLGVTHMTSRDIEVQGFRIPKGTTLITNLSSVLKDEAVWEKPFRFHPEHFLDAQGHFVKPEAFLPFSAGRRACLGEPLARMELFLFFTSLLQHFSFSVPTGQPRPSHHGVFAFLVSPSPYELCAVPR
A further series addresses Cytochrome P450 3A4 (Homo sapiens, UniProt P08684). Nature of the series: Inhibition of CYP3A4 in human liver microsomes using 7-benzyloxy-4-(trifluoromethyl)-coumarin as substrate after 30 mins by LC/MS/MS analysis. It counts as ADME, Microsome.
A further series concerns the target Cytochrome P450 2C9 (Homo sapiens, UniProt P11712). Kind of series: Inhibition of CYP2C9 in human liver microsomes using 7-methoxy-4-(trifluoromethyl)-coumarin as substrate after 45 mins by LC/MS/MS analysis. The format is ADME, Microsome.
A further series addresses Cytochrome P450 2C19 (Homo sapiens, UniProt P33261). Kind of series: Inhibition of CYP2C19 in human liver microsomes using 7-ethoxy-3-cyanocoumarin as substrate after 45 mins by LC/MS/MS analysis. It counts as ADME, Microsome.

Sequence of Sodium/hydrogen exchanger 1 (P19634 whole entry): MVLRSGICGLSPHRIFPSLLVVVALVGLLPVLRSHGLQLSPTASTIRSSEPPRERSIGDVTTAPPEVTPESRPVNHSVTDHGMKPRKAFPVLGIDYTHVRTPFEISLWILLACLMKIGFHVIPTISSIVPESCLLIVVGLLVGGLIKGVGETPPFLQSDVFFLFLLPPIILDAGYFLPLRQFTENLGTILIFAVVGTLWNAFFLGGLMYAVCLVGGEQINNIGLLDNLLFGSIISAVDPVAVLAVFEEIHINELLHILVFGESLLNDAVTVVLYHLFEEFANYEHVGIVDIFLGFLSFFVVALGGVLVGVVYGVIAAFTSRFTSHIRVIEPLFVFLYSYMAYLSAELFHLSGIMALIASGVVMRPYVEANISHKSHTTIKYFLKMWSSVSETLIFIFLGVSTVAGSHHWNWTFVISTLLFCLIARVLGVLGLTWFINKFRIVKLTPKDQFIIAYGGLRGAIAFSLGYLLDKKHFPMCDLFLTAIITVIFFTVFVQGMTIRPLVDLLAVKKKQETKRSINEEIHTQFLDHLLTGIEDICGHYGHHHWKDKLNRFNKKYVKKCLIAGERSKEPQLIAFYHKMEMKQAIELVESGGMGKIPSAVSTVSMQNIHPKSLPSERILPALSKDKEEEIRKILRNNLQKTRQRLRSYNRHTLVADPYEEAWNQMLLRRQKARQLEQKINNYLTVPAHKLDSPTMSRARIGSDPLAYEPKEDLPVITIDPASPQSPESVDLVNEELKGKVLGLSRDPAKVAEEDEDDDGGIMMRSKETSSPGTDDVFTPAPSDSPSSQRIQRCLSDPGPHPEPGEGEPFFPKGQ
Sequence of Cytochrome P450 2C19 (P33261 whole entry): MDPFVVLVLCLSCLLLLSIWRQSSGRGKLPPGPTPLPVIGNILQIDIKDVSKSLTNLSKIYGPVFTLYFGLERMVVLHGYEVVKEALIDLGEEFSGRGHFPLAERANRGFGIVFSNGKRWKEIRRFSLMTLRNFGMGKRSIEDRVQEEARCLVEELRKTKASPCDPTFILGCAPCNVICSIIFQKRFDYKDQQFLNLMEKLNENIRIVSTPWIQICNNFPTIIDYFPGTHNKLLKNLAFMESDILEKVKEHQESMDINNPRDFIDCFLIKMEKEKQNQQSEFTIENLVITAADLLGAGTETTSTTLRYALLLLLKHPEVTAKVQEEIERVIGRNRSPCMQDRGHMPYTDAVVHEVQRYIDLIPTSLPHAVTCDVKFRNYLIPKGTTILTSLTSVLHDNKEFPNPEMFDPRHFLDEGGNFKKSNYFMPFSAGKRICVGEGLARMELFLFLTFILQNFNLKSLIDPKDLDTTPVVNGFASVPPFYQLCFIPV
Sequence of Cytochrome P450 2C9 (P11712 whole entry): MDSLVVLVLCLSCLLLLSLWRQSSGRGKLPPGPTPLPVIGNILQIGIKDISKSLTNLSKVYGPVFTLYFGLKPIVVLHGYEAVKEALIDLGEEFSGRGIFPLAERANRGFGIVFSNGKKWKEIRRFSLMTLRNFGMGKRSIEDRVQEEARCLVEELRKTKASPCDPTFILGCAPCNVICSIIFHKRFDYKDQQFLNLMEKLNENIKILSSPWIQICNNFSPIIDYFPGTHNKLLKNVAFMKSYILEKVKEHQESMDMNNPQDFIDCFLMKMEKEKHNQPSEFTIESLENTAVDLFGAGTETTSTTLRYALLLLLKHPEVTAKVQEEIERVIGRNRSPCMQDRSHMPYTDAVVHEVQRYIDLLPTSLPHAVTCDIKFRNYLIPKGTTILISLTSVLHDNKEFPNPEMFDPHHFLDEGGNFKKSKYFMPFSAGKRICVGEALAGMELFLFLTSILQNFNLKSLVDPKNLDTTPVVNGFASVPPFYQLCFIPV
Sequence of Cytochrome P450 3A4 (P08684 whole entry): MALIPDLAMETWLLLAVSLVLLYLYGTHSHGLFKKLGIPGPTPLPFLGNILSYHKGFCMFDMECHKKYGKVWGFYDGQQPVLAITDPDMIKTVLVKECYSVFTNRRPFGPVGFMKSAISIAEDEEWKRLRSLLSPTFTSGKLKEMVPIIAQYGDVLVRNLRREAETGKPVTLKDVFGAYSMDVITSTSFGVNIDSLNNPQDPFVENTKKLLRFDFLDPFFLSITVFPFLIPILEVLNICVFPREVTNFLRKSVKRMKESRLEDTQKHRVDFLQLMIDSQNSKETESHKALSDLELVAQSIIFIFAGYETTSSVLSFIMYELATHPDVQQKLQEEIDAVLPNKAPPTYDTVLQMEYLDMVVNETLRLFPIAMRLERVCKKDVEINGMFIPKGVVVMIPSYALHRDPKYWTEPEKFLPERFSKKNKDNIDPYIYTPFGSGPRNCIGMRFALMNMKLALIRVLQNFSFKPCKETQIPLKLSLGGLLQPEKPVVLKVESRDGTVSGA

For `N=C(N)NC(=O)c1ccc(C2CCN(C(=O)c3ccccc3Cl)CC2)c(C(F)(F)F)c1`, in series [1], the IC50 worked out at 0.108 µM.
With `N=C(N)NC(=O)c1ccc(C2CCN(C(=O)c3ccc(C(F)(F)F)cc3)CC2)c(C(F)(F)F)c1`, the IC50 in series [1] came to 0.32 µM.
Same read-out and setting: then `N=C(N)NC(=O)c1ccc(C2CCN(C(=O)c3ccc[nH]3)CC2)c(C(F)(F)F)c1`, with 0.045 µM.
Turning to `N=C(N)NC(=O)c1ccc(C2CCN(C(=O)c3ccc(O)cc3)CC2)c(C(F)(F)F)c1`, the IC50 in series [1] is 0.021 µM. The values for the hepatic extraction ratio at 1 h, 1 µM in series [2] and in series [4] were 0.11 and 0.27, respectively. Besides, the Papp in series [3] is less than 2 ×10⁻⁶ cm/s.
In the case of `CS(=O)(=O)c1cccc(C(=O)N2CCC(c3ccc(C(=O)NC(=N)N)cc3C(F)(F)F)CC2)c1`, the IC50 is greater than 30 µM at Cytochrome P450 2D6; 0.06 µM in series [1]; greater than 30 µM on Cytochrome P450 3A4; greater than 30 µM at Cytochrome P450 2C9; greater than 30 µM at Cytochrome P450 2C19. In addition, the hepatic extraction ratio at 1 h, 1 µM in series [2] was 0.14; in series [4] it was 0.15. Besides, the Papp in series [3] is less than 2 ×10⁻⁶ cm/s.
In the case of `Cn1cncc1C(=O)N1CCC(c2ccc(C(=O)NC(=N)N)cc2C(F)(F)F)CC1`, the IC50 was greater than 30 µM at Cytochrome P450 2D6; 0.018 µM in series [1]; 3 µM at Cytochrome P450 3A4; 25 µM at Cytochrome P450 2C9; 15 µM against Cytochrome P450 2C19. The hepatic extraction ratio at 1 h, 1 µM in series [2] is less than 0.056; in series [4], 0.23. For the same molecule, the Papp in series [3] is less than 2 ×10⁻⁶ cm/s.
For the molecule `CNC(=O)c1ccc(C(=O)N2CCC(c3ccc(C(=O)NC(=N)N)cc3C(F)(F)F)CC2)cc1`, the IC50 in series [1] was 0.052 µM. Also, the Papp in series [3] is less than 2 ×10⁻⁶ cm/s.
Take `N=C(N)NC(=O)c1ccc(C2CCN(C(=O)c3ccc(O)nc3)CC2)c(C(F)(F)F)c1`: the half-maximal inhibitory concentration (IC50) was greater than 30 µM on Cytochrome P450 2D6; 0.019 µM in series [1]; greater than 30 µM at Cytochrome P450 3A4; 29 µM against Cytochrome P450 2C9; greater than 30 µM on Cytochrome P450 2C19. For the same molecule, the values for the hepatic extraction ratio at 1 h, 1 µM in series [2] and in series [4] were 0.1 and 0.18, respectively. For the same molecule, in series [3], the Papp is less than 2 ×10⁻⁶ cm/s.
For `CC(=O)N1CCC(c2ccc(C(=O)NC(=N)N)cc2S(C)(=O)=O)CC1`, in series [1], the IC50 turned out to be 0.022 µM.
On the same count and under the same terms, the result for `N=C(N)NC(=O)c1ccc(C2CCN(C(=O)c3ccc(-c4cnco4)cc3)CC2)c(C(F)(F)F)c1` reads 0.102 µM.
As to `N=C(N)NC(=O)c1ccc(C2CCN(C(=O)c3ccccc3)CC2)c(C(F)(F)F)c1`, the IC50 against Cytochrome P450 2D6 was greater than 30 µM; in series [1] it was 0.068 µM; on Cytochrome P450 3A4, greater than 30 µM; against Cytochrome P450 2C9, 7 µM; against Cytochrome P450 2C19, 5 µM. Further, the hepatic extraction ratio at 1 h, 1 µM is 0.46 in series [2] and 0.67 in series [4]. For the same molecule, the Papp in series [3] was no less than 2 ×10⁻⁶ cm/s.
For the molecule `N=C(N)NC(=O)c1ccc(C2CCN(C(=O)C3CCCC3)CC2)c(C(F)(F)F)c1`, the IC50 in series [1] was determined as 0.064 µM.
Same read-out and setting: then `CS(=O)(=O)c1ccccc1C(=O)N1CCC(c2ccc(C(=O)NC(=N)N)cc2C(F)(F)F)CC1`, with 0.058 µM; and `COc1cc(C2CCN(C(C)=O)CC2)c(C(F)(F)F)cc1C(=O)NC(=N)N`, with 0.019 µM.
Regarding `N=C(N)NC(=O)c1ccc(C2CCN(C(=O)c3ccc(S(N)(=O)=O)cc3)CC2)c(C(F)(F)F)c1`, the IC50 against Cytochrome P450 2D6 is greater than 30 µM; in series [1], 0.014 µM; against Cytochrome P450 3A4 it was 24 µM; at Cytochrome P450 2C9, 16 µM; at Cytochrome P450 2C19 it was greater than 30 µM. The hepatic extraction ratio at 1 h, 1 µM in series [2] was 0.07; in series [4], 0.24. The Papp in series [3] was less than 2 ×10⁻⁶ cm/s.
Consider `CCC(=O)N1CCC(c2ccc(C(=O)NC(=N)N)cc2S(C)(=O)=O)CC1`, for which, in series [1], the IC50 was determined as 0.029 µM.
As to `N=C(N)NC(=O)c1ccc(C2CCN(C(=O)c3ccc(C(N)=O)cc3)CC2)c(C(F)(F)F)c1`, the IC50 at Cytochrome P450 2D6 is 12 µM; in series [1], 0.026 µM; at Cytochrome P450 3A4 it was 24.5 µM; against Cytochrome P450 2C9, 4 µM; against Cytochrome P450 2C19, 28 µM. Besides, the hepatic extraction ratio at 1 h, 1 µM in series [2] is less than 0.056; in series [4] it was 0.24. For the same molecule, the Papp in series [3] was less than 2 ×10⁻⁶ cm/s.
Turning to `CCCC(=O)N1CCC(c2ccc(C(=O)NC(=N)N)cc2C(F)(F)F)CC1`, in series [1], the IC50 turned out to be 0.029 µM.
For `COc1ccc(C(=O)N2CCC(c3ccc(C(=O)NC(=N)N)cc3C(F)(F)F)CC2)cc1`, the IC50 in series [1] is 0.132 µM. In addition, in series [3], the Papp is no less than 2 ×10⁻⁶ cm/s.
For `CN(C)C(=O)c1ccc(C(=O)N2CCC(c3ccc(C(=O)NC(=N)N)cc3C(F)(F)F)CC2)cc1` the same measures were 0.05 µM and less than 2 ×10⁻⁶ cm/s.
In the case of `N#Cc1ccccc1C(=O)N1CCC(c2ccc(C(=O)NC(=N)N)cc2C(F)(F)F)CC1`, the IC50 against Cytochrome P450 2D6 is 10 µM; in series [1], 0.061 µM; against Cytochrome P450 3A4, greater than 30 µM; against Cytochrome P450 2C9, 4 µM; against Cytochrome P450 2C19, 16 µM. Besides, the hepatic extraction ratio at 1 h, 1 µM in series [2] was less than 0.06; in series [4], 0.4. The Papp in series [3] is no less than 2 ×10⁻⁶ cm/s.
Turning to `N=C(N)NC(=O)c1ccc(C2CCN(C(=O)c3ccc(-c4ccccc4)cc3)CC2)c(C(F)(F)F)c1`, the IC50 in series [1] amounted to 4.71 µM.
Same read-out and setting: then `N=C(N)NC(=O)c1ccc(C2CCN(C(=O)c3cccc(-c4cnco4)c3)CC2)c(C(F)(F)F)c1`, with 0.033 µM.
On to `CN(C)S(=O)(=O)c1ccc(C(=O)N2CCC(c3ccc(C(=O)NC(=N)N)cc3C(F)(F)F)CC2)cc1`, for which the Papp in series [3] is no less than 2 ×10⁻⁶ cm/s.
`CC(C)C(=O)N1CCC(c2ccc(C(=O)NC(=N)N)cc2C(F)(F)F)CC1`: the IC50 against Cytochrome P450 2D6 is greater than 30 µM; in series [1], 0.028 µM; against Cytochrome P450 3A4, 0.4 µM; against Cytochrome P450 2C9, 7 µM. Also, the hepatic extraction ratio at 1 h, 1 µM in series [2] is 0.39; in series [4] it was less than 0.11. For the same molecule, the Papp in series [3] is no less than 2 ×10⁻⁶ cm/s.
Regarding `CC(C)CC(=O)N1CCC(c2ccc(C(=O)NC(=N)N)cc2C(F)(F)F)CC1`, the IC50 in series [1] came out at 0.047 µM.
`N=C(N)NC(=O)c1ccc(C2CCN(C(=O)c3ccncc3)CC2)c(C(F)(F)F)c1`: the IC50 was 11 µM against Cytochrome P450 2D6; 0.018 µM in series [1]; greater than 30 µM on Cytochrome P450 3A4; 0.4 µM at Cytochrome P450 2C9; 0.06 µM on Cytochrome P450 2C19. The hepatic extraction ratio at 1 h, 1 µM in series [2] was 0.12; in series [4] it was less than 0.11. Besides, in series [3], the Papp was no less than 2 ×10⁻⁶ cm/s.
For `N=C(N)NC(=O)c1ccc(C2CCN(C(=O)c3ccccn3)CC2)c(C(F)(F)F)c1`, the IC50 at Cytochrome P450 2D6 was 27 µM; in series [1], 0.018 µM; at Cytochrome P450 3A4, greater than 30 µM; at Cytochrome P450 2C9, 3 µM; on Cytochrome P450 2C19 it was 26 µM. Further, the hepatic extraction ratio at 1 h, 1 µM is less than 0.06 in series [2] and 0.49 in series [4]. In addition, in series [3], the Papp is no less than 2 ×10⁻⁶ cm/s.
In the case of `N=C(N)NC(=O)c1ccc(C2CCN(C(=O)c3cccnc3)CC2)c(C(F)(F)F)c1`, the IC50 on Cytochrome P450 2D6 was greater than 30 µM; in series [1], 0.018 µM; against Cytochrome P450 3A4 it was greater than 30 µM; at Cytochrome P450 2C9, 13 µM; against Cytochrome P450 2C19, greater than 30 µM. Further, the values for the hepatic extraction ratio at 1 h, 1 µM in series [2] and in series [4] were less than 0.06 and 0.33, respectively. For the same molecule, the Papp in series [3] was less than 2 ×10⁻⁶ cm/s.
Consider `CNS(=O)(=O)c1ccc(C(=O)N2CCC(c3ccc(C(=O)NC(=N)N)cc3C(F)(F)F)CC2)cc1`, for which, in series [1], the IC50 worked out at 0.03 µM. Besides, the Papp in series [3] was less than 2 ×10⁻⁶ cm/s.
For the molecule `N=C(N)NC(=O)c1ccc(C2CCN(C(=O)c3ccc(Cl)cc3)CC2)c(C(F)(F)F)c1`, in series [1], the IC50 was found to be 0.306 µM.
Still for that read-out and setting: then `N=C(N)NC(=O)c1ccc(C2CCN(C(=O)c3ccc(-n4ccnc4)cc3)CC2)c(C(F)(F)F)c1`, with 0.065 µM.
Regarding `Cc1cc(C(=O)N2CCC(c3ccc(C(=O)NC(=N)N)cc3C(F)(F)F)CC2)nn1C`, the IC50 in series [1] was determined as 0.027 µM. The figures for the hepatic extraction ratio at 1 h, 1 µM in series [2] and in series [4] were 0.78 and 0.68, respectively. Moreover, in series [3], the Papp is less than 2 ×10⁻⁶ cm/s.
As to `N=C(N)NC(=O)c1ccc(C2CCN(C(=O)C3CC3)CC2)c(C(F)(F)F)c1`, the IC50 at Cytochrome P450 2D6 was found to be 17 µM; against Cytochrome P450 3A4 it was 16 µM; against Cytochrome P450 2C9, 6 µM; on Cytochrome P450 2C19 it was 5 µM. For the same molecule, the hepatic extraction ratio at 1 h, 1 µM in series [2] is less than 0.056; in series [4] it was less than 0.11. In addition, the Papp in series [3] was no less than 2 ×10⁻⁶ cm/s.
With `N=C(N)NC(=O)c1ccc(C2CCN(C(=O)c3ccc(F)cc3)CC2)c(C(F)(F)F)c1`, the IC50 is greater than 30 µM at Cytochrome P450 2D6, 6 µM at Cytochrome P450 3A4, 8 µM on Cytochrome P450 2C9 and 11 µM against Cytochrome P450 2C19. The hepatic extraction ratio at 1 h, 1 µM is 0.3 in series [2] and 0.32 in series [4]. In addition, the Papp in series [3] was no less than 2 ×10⁻⁶ cm/s.
For `N=C(N)NC(=O)c1ccc(C2CCN(C(=O)c3cccc(Cl)c3)CC2)c(C(F)(F)F)c1`, in series [1], the IC50 is 0.385 µM.

The IC50 is the midpoint of a concentration-inhibition curve.
